Screening results deposited in PubChem BioAssay by several laboratories.
An excerpt weighted towards active compounds, which were near 5.8% of everything screened.
Cav32 inh – blocks human Cav3.2 T-type calcium channel. O95180. Cav3.2-expressing cells, Fluo-4 calcium fluorescence FDSS; active compounds read low. B-score at 10 µM. 4% of 100,000 active;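 active = single-dose well whose peak fluorescence ratio is a statistical outlier from its plate by either plate-standardised score or position-corrected B-score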
PLK1 inh – inhibitors of human PLK1 kinase | P53350 | recombinant PLK1 kinase, TR-FRET peptide phosphorylation | inhibition, % at 10 µM | 0.53% of 97,000 active;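 active = inhibition of 50% or more in the single-concentration screen; inactive = inhibition below 50%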;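 also: 0% = DMSO max control and 100% = H-89 dihydrochloride min control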
PLK1 PBD inh – inhibitors of human Plk1 polo box domain binding. 0.13% of 97,000 active. inhibition, %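 (tested at about 20 µM)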. Plk1 PBD phosphopeptide binding, fluorescence polarization; in the data active = inhibition above about 34%, passing the limit was not always enough
FAK inh – inhibitors of human focal adhesion kinase | Q05397 | biochemical FAK kinase activity assay | 0.84% of 97,000 active | inhibition, %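 (tested at 7 µM)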; in the data active = inhibition above about 19%;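 also: 0% = DMSO and 100% = reference compound high control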
PTK2B oligo ant – antagonists of human Pyk2 oligomerization | Q14289 | Q293 cells, Pyk2 FERM NanoBiT luminescence; active compounds read low | z-score (the deposit names both 25 µM and 10 µM) | 0.83% of 99,000 active | AID 1347419;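 active = Z-score of -3 or lower, scaled per plate to the spread of control and sample wells; inactive = z-score above -3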;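 also: negative z-score means lost luminescence so less FERM oligomerization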
Rev-RRE block – HIV Rev-RRE protein-RNA interaction inhibition; P05866; Rev peptide-RRE RNA binding, FRET; inhibition, % at 8 µM; 0.79% of 97,000 active; AID 704;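 active = inhibition above the screen-wide mean plus 3 SD, cut at about 35% in these data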;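 also: 0% = median DMSO wells and 100% = median Neomycin B control wells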
Target sequence (P05866 whole entry, looked up): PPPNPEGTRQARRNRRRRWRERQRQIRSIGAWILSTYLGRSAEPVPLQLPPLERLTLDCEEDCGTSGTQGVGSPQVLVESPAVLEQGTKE
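assay system = Cy5-tagged RRE RNA duplex with fluorescein-tagged Rev peptide | incubation = 5 + 15 min at 25 °C | also added = labelled Rev peptide | measure = % inhibition of FRET ratio versus controls | benchmarks = DMSO wells as 0% and neomycin B wells as 100% inhibition | measured by = FRET fluorescence readout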
Numbers without * were called inactive; / = no result given; [ ] = dose if it differs, or a comment.

SMILES | Cav32 inh | PLK1 inh | PLK1 PBD inh | FAK inh | PTK2B oligo ant | Rev-RRE block
CC1(C(=O)NCCCNc2ncc(C(F)(F)F)cc2Cl)C=CC2(CCCCC2)N1C(=O)c1ccccc1 (stereo unspecified) | -2.8 | / | / | / | / | /
CN(C)c1ccc(/C=C/c2nc3ccccc3s2)cc1 | -2.7 | -15 | -29 | -3 | -0.22 | 106*[fluorescence artefact?]
O=C(Nc1ccc(Cl)cc1)OCCn1nnnc1C(c1ccccc1Cl)N1CCOCC1 (stereo unspecified) | -6.9* | -8 | 9 | 5 | -2.6 | 15
C#CCn1c(=NC(=O)CN2C(=O)CCC2=O)sc2cccc(C)c21 | 0.44 | 62* | -39 | 4 | / | -2
COc1ccc(C(=O)NC(=S)NNC(=O)Cc2cccs2)cc1 | -4.9* | -7 | 4 | -4 | 0.16 | 4
C[C@H]1CCC[C@]2(O[C@H](CCO)C[C@@H](O)[C@@H]2O)O1 | 0.2 | / | / | / | / | /
Cc1cccc(-c2noc(CN(C(=O)c3ccc4c(c3)OCO4)C(C)C)n2)c1 | -5.1* | -6 | 6 | -1 | -1.8 | 5
Cc1ccc(C)c(NC(=O)CNS(=O)(=O)c2ccccc2)c1 | -0.033 | -13 | 26 | -2 | -0.4 | 5
CCOC(=O)c1cnn(-c2ccccc2)c1-n1cccc1C(=O)C(=O)Nc1ccc(OC)cc1 | -3.3 | -2 | -21 | -2 | -0.51 | 1
O=C(NC1CCCCC1)C(c1ccccc1)N(Cc1ccc2c(c1)OCO2)C(=O)c1cnsn1 (stereo unspecified) | -7.5* | 4 | -36 | 0 | -2.1 | 1
O=C(N[C@@H](Cc1ccccc1)C(=O)O)c1c(F)c(F)c(F)c(F)c1F | 1.5 | / | / | / | / | /
CCOC(=O)c1c(NC(=O)CN2CCCCC2)sc2c1CCC(C=O)=C2Cl | 0.016 | -7 | 7 | -2 | -3.1* | 16
CCCN(CCC)C(=O)Cc1coc2ccc3ccccc3c12 | -6.3* | 2 | -35 | 0 | -2.3 | 13
CC1(C)c2[nH]c3ccccc3c2C[C@@H]2C(=O)N(Cc3ccco3)C(=O)N21 | -0.024 | / | / | / | / | /
COc1ccc(OC)c(NC(=O)C23CC4CC(C2)CC(n2cnc(Br)n2)(C4)C3)c1 | 0.67 | -17 | 7 | 1 | -0.06 | 10
CCN1CCN(CC(=O)NC2CCCC2)C(=O)C1=O | 0.61 | 68* | -22 | -2 | / | 8
Cc1cccc(N2CCN(C(=O)c3ccc(CS(=O)(=O)c4ccccc4C)o3)CC2C)c1 (stereo unspecified) | -5.7* | -11 | 6 | 3 | -1.4 | 0
Cc1ccccc1Cn1nc(C)c(NC(=O)c2noc3c2CC(C(C)(C)C)CC3)c1C (stereo unspecified) | -4.7* | 0 | -2 | -2 | -2.4 | -5
N#Cc1ccc(OCC(=O)Nc2ccccc2NS(=O)(=O)c2cccs2)cc1 | / | / | / | / | -1.1 | /
C[N+]1([O-])[C@@H]2Cc3cc4c(cc3[C@@H]1Cc1cc3c(cc12)OCO3)OCO4 (stereo partly specified) | 0.8 | / | / | / | / | /
Cc1[nH]nc2c1C(c1cccc(O)c1)C1=C(CC(C)(C)CC1=O)N2 (stereo unspecified) | 0.16 | -13 | 14 | 2 | -0.67 | 5
Cc1cc(/C=C(/C#N)c2nc3ccccc3[nH]2)c(C)n1-c1cccc([N+](=O)[O-])c1 | -11* | -6 | 4 | 12 | -0.86 | 4
COC(=O)c1ccc(OC)c(CSc2nnc(COc3ccc(Cl)cc3)o2)c1 | -5.8* | -11 | 8 | 0 | -0.15 | 12
Cc1ccc(S(=O)(=O)N=S(CC2CC2(Cl)Cl)CC2CC2(Cl)Cl)cc1 (stereo unspecified) | -1 | -2 | 10 | -2 | -0.57 | 7
O=C(C1CCCN(S(=O)(=O)Cc2ccccc2)C1)N1CCC(Cc2ccccc2)CC1 (stereo unspecified) | -5.5* | -3 | 17 | 0 | -1.1 | 5
SMILES | Cav32 inh | PLK1 inh | PLK1 PBD inh | FAK inh | PTK2B oligo ant | Rev-RRE block
COc1ccc[nH]c1=O | 0.33 | 1 | 0 | -2 | 0.14 | 5
Cc1occc1-c1nnc(SCC(=O)Nc2ccccc2)n1C(C)c1ccccc1 (stereo unspecified) | -4.3* | / | / | / | -0.96 | /
CC(C)(Oc1ccc(Cl)cc1)C(=O)OCC(=O)Nc1ncc(Cl)cc1Cl | -6.9* | 1 | 9 | -6 | 2.1 | 6
COc1cc(N2CCCC2)c(OC)cc1/C=C(/C#N)c1cccc(F)c1 | -3 | -25 | -195 | 0 | -1.6 | 117*[fluorescence artefact?]
COc1cccc(-c2cc(C(=O)NCCCn3ccnc3)no2)c1 | -0.063 | 5 | -14 | 0 | 0.09 | 8
COC(=O)c1cc(OC)c(OC)cc1NC(=S)N1CCN(c2ccccc2)CC1 | 0.087 | -3 | 26 | 1 | 0.04 | 0
Cc1cccc2cc3c(N)c(C(=O)N4CCOCC4)sc3nc12 | -1.3 | -3 | 4 | 1 | 0.19 | 50*
Cc1cc(C(=O)NCCCn2ccnc2)sc1-c1ccccc1 | 0.43 | -5 | 0 | -1 | -0.21 | 7
Cc1c(N=Cc2c(O)n(C3CCCCC3)c(=O)[nH]c2=O)c(=O)n(-c2ccccc2)n1C | 1.3 | -20 | -1 | 0 | 0.29 | 8
O=c1c2c(nc(NCCO)n1CC1CCCCC1)-c1ccccc1CC21CCCC1 | -2.7 | -9 | -42 | 9 | -2.3 | 7
O=C(Nc1cn(-c2ccccc2)nc1-c1cccs1)c1ccco1 | -2.3 | -9 | -3 | -2 | -0.92 | 1
O=C(Cc1ccc(Cl)cc1)Nc1ccccc1CO | -0.15 | -8 | 1 | -3 | 1.8 | 8
COc1ccc(N2CC(O)=C(c3n(C)c4ccccc4[n+]3C)C2=N)cc1 | 0.54 | -8 | -14 | 2 | 0.15 | 1
Cc1cc(NC(=O)CSc2cn(CCNC(=O)c3ccc(Cl)cc3)c3ccccc23)no1 | -6.1* | / | / | / | / | /
Cn1c(CNC(=O)Nc2ccccc2)nnc1SCc1ccccc1 | 0.65 | -22 | 27 | 7 | -0.45 | -2
C=CCOc1c(Br)cc(CNc2ccc(NC(=O)CCC)cc2)cc1OCC | -5.4* | -17 | 10 | 9 | 1.4 | 2
CC(C)(C)NC(=O)CN(C(=O)Cn1nnc(-c2ccc(Cl)cc2)n1)C1CCN(Cc2ccccc2)CC1 | -7.6* | -16 | 8 | 0 | 1 | 8
Cc1ccccc1NC(=O)c1csc2c1CCCC2 | -1.3 | -12 | 5 | 6 | -0.55 | 5
COc1ccc(C2C(C(=O)c3cccs3)=C(O)C(=O)N2c2nncs2)cc1 (stereo unspecified) | -1.5 | -1 | -4 | -4 | 0.47 | 102*[fluorescence artefact?]
CCOC(=O)Cc1csc(NC(=O)c2cccs2)n1 | -5.4* | / | / | / | 1 | /
Nc1ccc2c3c(cccc13)CC2 | -0.07 | -1 | -5 | 4 | 0.55 | 47*
CN(C)S(=O)(=O)N(CC(=O)Nc1ccccc1)c1ccccc1 | -0.28 | -7 | -11 | 1 | -1 | 10
CCOC(=O)C(=Cc1ccc(F)cc1)C(=O)OCC | 0.8 | -14 | -10 | -2 | / | -2
COc1ccc(N2CCN(c3nc(NCCc4ccc(OC)c(OC)c4)nc(OC)n3)CC2)cc1 | -2 | -10 | -12 | -1 | -3.1* | 2
